How the values were obtained:
Type in all cases: ADME, cell-based, Canis lupus familiaris
Conditions in all cases: dog
[1] = test system: MDCK; assay: Efflux ratio of apparent permeability from basal to apical side to apical to basal side of MDCK cells expressing MDR1 at 2 uM by LC-MS/MS analysis
[2] = test system: MDCK; assay: Apparent permeability from basal to apical side of MDCK cells expressing MDR1 at 2 uM by LC-MS/MS analysis
How it was run: (§1)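 MDR1-MDCK monolayers grown on PET inserts (seeded 2 × 10⁵ cells/cm², 4-6 days to confluence). Compound diluted from 10 mM stock into HBSS pH 7.4 to 2 μM, dosed apically or basolaterally. Analyte quantified by LC-MS/MS as analyte/IS peak area ratio. Papp from 0.084 cm² monolayer area and initial donor concentration. Triplicate, reported as means.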

[3] = test system: MDCK; assay: Apparent permeability from apical to basal side of MDCK cells expressing MDR1 at 2 uM by LC-MS/MS analysis; how it was run: as §1

| SMILES | Ratio [1] | Papp [2] [×10⁻⁶ cm/s] | Papp [3] [×10⁻⁶ cm/s] |
| --- | --- | --- | --- |
| N#CCNC(=O)[C@H](Cc1c[nH]cn1)NC(=O)OCc1ccccc1 | 5.8 | 2.94 | 0.51 |
| NC(=O)[C@H](Cc1ccccc1)NC(=O)OCc1ccccc1 | 0.86 | 21.1 | 24.6 |
| NC(=O)[C@H](Cc1ccncc1)NC(=O)OCc1ccccc1 | 3.1 | 13.4 | 4.31 |

Source: ChEMBL document CHEMBL2040742, “Predicting and improving the membrane permeability of peptidic small molecules” (J Med Chem, 2012)
